Test results published in ChEMBL document CHEMBL1122852, “Imidazo[1,5-d][1,2,4]triazines as potential antiasthma agents” (J Med Chem, 1985).
Active and inactive are the calls of the source. The rule behind the calls is not given here.

Species on record: Homo sapiens
Assay: Inhibitory activity against histamine release from antigen-challenged, sensitized human basophils
Assay type: functional
Details: Homo sapiens
Outline: (§1)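 Histamine release was induced by antigen challenge of sensitized human basophils in vitro. Compounds were first screened at a single concentration. Those reducing release by more than 50% went on to concentration-response testing to estimate IC50. Values are given with standard error and number of experiments.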

**Q.** `CCCc1nnc(O)n2c(CCC)nc(C)c12` was tested. Which IC50 did it give?
**A.** 16 µM

**Q.** With `Cn1c(=O)c2nc[nH]c2n(C)c1=O.O` [THEOPHYLLINE] as the compound, how does the IC50 read?
**A.** 335 µM

**Q.** Which IC50 does the source give for `CCCc1nc(C)c2c(C)nnc(O)n12` here?
**A.** 14 µM

**Q.** `C=CCn1ncc2c(C)nc(Cc3ccccc3)n2c1=O` was tested. Which IC50 did it give?
**A.** > 48 µM

**Q.** For `CCCc1ncn2c(Nc3cc[nH]n3)nncc12`, which IC50 is on record?
**A.** > 48 µM

**Q.** How did the IC50 turn out when `Oc1nnc(Br)c2c(Br)nc(Br)n12` was run?
**A.** 27 µM

**Q.** `CCOC(=O)CSc1nncc2cncn12` was tested. Which IC50 did it give?
**A.** > 48 µM

**Q.** For `c1ccc(C(c2ccccc2)N2CCN(c3nncc4cncn34)CC2)cc1`, which IC50 is on record?
**A.** > 48 µM

**Q.** Which IC50 does the source give for `Cc1ncn2c(S)nncc12` here?
**A.** > 48 µM

**Q.** `CC(C)(C)c1nc(Br)c2cnnc(O)n12` was tested. Which IC50 did it give?
**A.** 19 µM

**Q.** Which IC50 does the source give for `COCc1nc(C)c2cnnc(S)n12` here?
**A.** > 48 µM

**Q.** `CSc1nnc(-c2ccccc2)c2cncn12` was tested. Which IC50 did it give?
**A.** > 48 µM

**Q.** For `CCOC(=O)CSc1nncc2cnc(C)n12`, which IC50 is on record?
**A.** 52 µM

**Q.** Which IC50 does the source give for `CCCc1ncc2cnnc(S)n12` here?
**A.** > 48 µM

**Q.** With `CCc1nnc(S)n2c(C(C)CC)nc(C)c12` (configuration not stated) as the compound, how does the IC50 read?
**A.** > 48 µM

**Q.** Which IC50 does the source give for `C=CCn1ncc2c(C)nc(CC)n2c1=O` here?
**A.** > 48 µM

**Q.** Which IC50 does the source give for `CCCc1nc(C)c2cnnc(O)n12` here?
**A.** 56.8 µM

**Q.** Which IC50 does the source give for `CCOC(=O)/C=C/CSc1nncc2cncn12` here?
**A.** > 48 µM

**Q.** `CCn1ncc2c(C)nc(C(C)C)n2c1=O` was tested. Which IC50 did it give?
**A.** > 48 µM

**Q.** Which IC50 does the source give for `CCCc1nc(C)c2c(CC)nnc(O)n12` here?
**A.** 15.6 µM

**Q.** `CNc1nncc2c(C)ncn12` was tested. Which IC50 did it give?
**A.** > 48 µM

**Q.** How did the IC50 turn out when `CN1CCN(c2nncc3cncn23)CC1` was run?
**A.** > 48 µM

**Q.** For `CCCc1nc(C)c2cnnc(NCCN(C)C)n12`, which IC50 is on record?
**A.** > 48 µM

**Q.** `CCCc1nc(C)c2cnn(C/C=C/C(=O)OCC)c(=O)n12` was tested. Which IC50 did it give?
**A.** > 48 µM

**Q.** With `Cc1nc(C(C)C)n2c(S)nncc12` as the compound, how does the IC50 read?
**A.** > 48 µM

**Q.** Which IC50 does the source give for `CC(C)c1ncn2c(S)nncc12` here?
**A.** > 48 µM

Tested on: Cavia porcellus
Assay: Compound was evaluated in the guinea pig anaphylaxis test for in vivo activity; Inactive, treated 12/19, control 16/20
Assay type: functional, organism-based
Details: not given

**Q.** `Cn1c(=O)c2[nH]cnc2n(C)c1=O` was tested. Which Activity did it give?
**A.** inactive

Species on record: Homo sapiens
Assay: Inhibitory activity against histamine release from antigen-challenged, sensitized human basophils; Fluorescent compound, obscuring the histamine assay
Assay type: functional
Details: not given
Outline: as §1

**Q.** With `Cc1nnc(O)n2c(C)nc(C)c12` as the compound, how does the IC50 read?
**A.** Fluoroescent compound, obscuring the histamine assay

Species on record: Mus musculus
Assay: Effective dose in mouse PCA test
Assay type: functional
Details: not given
Outline: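 Female CFW mice were passively sensitized with 50 µL of diluted homologous IgE-containing serum iv. Two days later compound was given po, 1 h before iv ovalbumin antigen plus Evans Blue dye. Mice were killed after 20 min, and each lesion area was scored as the product of two normal diameters.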

**Q.** With `CCCc1nnc(O)n2c(CCC)nc(C)c12` as the compound, how does the ED50 read?
**A.** 114 mg/kg

**Q.** For `Cn1c(=O)c2nc[nH]c2n(C)c1=O.O` [THEOPHYLLINE], which ED50 is on record?
**A.** 140 mg/kg

**Q.** How did the ED50 turn out when `CCCc1nc(C)c2c(C)nnc(O)n12` was run?
**A.** 109 mg/kg

**Q.** `CCCc1nc(C)c2c(CC)nnc(O)n12` was tested. Which ED50 did it give?
**A.** 146 mg/kg
